Assay outcomes: PubChem, Broad Institute
Compounds with a hit are over-represented: about 1.1% of the library has one in this group of screens.
Keap1-Nrf2 PPI: Keap1-Nrf2 protein-protein interaction inhibitors, primary screen, biochemical, fluorescence polarization, single point | Kelch-like ECH-associated protein 1 (Homo sapiens), Q14145 | 340,000 compounds, 0.15% hits | Keap1 Kelch-Nrf2 peptide fluorescence polarization, 1536-well | inhibition, % at 9.4 µM; in the data active means inhibition above about 12%;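 further: human Keap1 Kelch domain with fluorescein labeled Nrf2 9mer peptide probe; 0% = neutral control wells and 100% = peptide positive control; higher means more block of Keap1 binding to Nrf2 peptide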
Target sequence (Q14145 whole entry, looked up, the tested form may be a part): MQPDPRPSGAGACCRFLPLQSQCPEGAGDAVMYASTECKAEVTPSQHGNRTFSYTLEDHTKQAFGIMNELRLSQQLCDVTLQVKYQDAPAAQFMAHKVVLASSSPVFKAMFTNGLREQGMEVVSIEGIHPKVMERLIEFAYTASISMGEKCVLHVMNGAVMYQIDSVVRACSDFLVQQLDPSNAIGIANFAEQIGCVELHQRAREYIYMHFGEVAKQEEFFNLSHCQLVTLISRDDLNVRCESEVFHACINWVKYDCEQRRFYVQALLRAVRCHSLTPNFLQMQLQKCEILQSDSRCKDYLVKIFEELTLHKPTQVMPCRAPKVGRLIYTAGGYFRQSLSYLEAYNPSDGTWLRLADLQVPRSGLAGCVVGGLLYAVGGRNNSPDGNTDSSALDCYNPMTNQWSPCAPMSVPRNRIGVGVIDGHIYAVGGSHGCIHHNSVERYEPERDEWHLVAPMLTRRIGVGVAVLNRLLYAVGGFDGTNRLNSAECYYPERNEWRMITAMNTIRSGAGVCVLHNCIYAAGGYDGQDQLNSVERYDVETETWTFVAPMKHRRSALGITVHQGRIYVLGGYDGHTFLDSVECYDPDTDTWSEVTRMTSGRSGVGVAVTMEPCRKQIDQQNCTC
CAL PDZ FP-1: untagged CAL PDZ binding inhibitors, primary screen, biochemical, fluorescence polarization, HTS; Golgi-associated PDZ and coiled-coil motif-containing protein (Homo sapiens), Q9HD26; purified CAL PDZ, TMR-peptide fluorescence polarization, 1 h; inhibition, % at 24.9 µM; 300,000 compounds, 0.92% hits;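 active means mean inhibition of at least 30% with at least half of replicates also reaching 30%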;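 further: 0% = DMSO neutral control and 100% = excess unlabeled competitor peptide PRC23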
miR-122 sensor: miR-122 Renilla sensor signal increase in Huh7, primary screen, miR-122 inhibitor project, cell-based, single point, plate reader; Huh7 miR-122 Renilla luciferase sensor, 48 h; neutral wells = 0, positive control = 100; activation (reporter increase), % at 12.5 µM; 340,000 compounds, 0.3% hits;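 active means mean replicate activation score at least 90 and every replicate individually at or above 90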;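 further: higher luciferase means less miR-122 activity so hits act as miR-122 inhibitors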
CAL PDZ FP-2: CAL PDZ peptide-binding inhibitors, primary screen, biochemical, fluorescence polarization, Cer-tagged CAL PDZ, HTS; purified CAL PDZ, TMR-peptide fluorescence polarization, 1 h; inhibition, % at 20 µM; Golgi-associated PDZ and coiled-coil motif-containing protein (Homo sapiens), Q9HD26; 330,000 compounds, 0.02% hits;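 active means highest replicate inhibition of at least 40%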;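 further: plate controls were DMSO neutral control wells for no effect and unlabeled competitor peptide control wells for full effect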
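Read-out basis: mP drop reported as inhibition | Assay system: Tagged CAL PDZ protein CerCALP, purified | Benchmarks: Unlabelled peptide for full inhibition, DMSO wells as neutral | Schedule: 1 h incubation at room temperature before polarization reading | Buffer or medium: Sodium phosphate/NaCl buffer pH 7.4 with TCEP, IgG, Thesit | Doses: Single point, 20 µM | Measured by: Fluorescence polarization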
C-LANA FP: inhibitors of KSHV C-LANA binding to DNA, primary screen, biochemical, fluorescence polarization, FAM-LBS DNA, MBP-C-LANA, single point | AID 504423, 2011 | inhibition, % at 9 µM | 340,000 compounds, 0.078% hits | Kaposi's sarcoma herpesvirus LANA C-terminal domain (residues 932-1162) DNA binding;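 active means highest replicate inhibition at or above 60% at 9 µM, even if other replicates fall short; inactive means all replicates below 60% inhibition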;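 further: 0% = neutral control wells and 100% = 4 µM acridine orange control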
* marks the source's active call; other numbers are inactive results; nt = no result given; [ ] = dose if it differs, or a comment.

SMILES	Keap1-Nrf2 PPI	CAL PDZ FP-1	miR-122 sensor	CAL PDZ FP-2	C-LANA FP
CC1Cc2ccccc2N1S(=O)(=O)c1cccc(C(=O)Nc2cccnc2)c1 (configuration not stated)	3	34*	36	nt	3
CN1CCN(CC(=O)Nc2ccc(S(=O)(=O)N(C)C)cc2)CC1	-5	4	15	1	2
Cc1cc(C)c(C#N)c(Nc2cccc(C)c2C)n1	-1	83*	52	4	-1
CC(C)(O)CN(C(=O)C(c1ccccc1)c1ccccc1)C1CCCCC1	7	31*	nt	0	-5
O=C1NC(c2ccc(Cl)c([N+](=O)[O-])c2)Nc2ccccc21 (configuration not stated)	-7	-4	-1	-2	0
CN(C)CCNc1ccc(CO)c2sc3ccc(O)cc3c(=O)c12	-10	-3	-12	0	-11
COc1ccc(-c2cnc3c(c2)C(=O)N([C@H](C)CO)C[C@H](C)[C@@H](CN(C)C(=O)Cc2ccccn2)O3)cc1	nt	nt	1[16.7 µM]	nt	nt
COc1ccc(N(C)S(=O)(=O)c2cccc(C(=O)N3CCN(c4ccccc4)CC3)c2)cc1	-3	0	11	-2	-2
COCC#Cc1ccc2c(c1)O[C@@H](CN(C)C(=O)c1ccccc1)[C@H](C)CN([C@@H](C)CO)S2(=O)=O	nt	nt	-1[16.7 µM]	nt	nt
Cc1cc([N+](=O)[O-])nn1CC(=O)N/N=C/c1ccccc1F	1	44*	nt	-1	1
O=C(NNS(=O)(=O)c1ccc(Cl)cc1)c1cccs1	0	-4	116*	23	-2
CN(Cc1ccc(Br)cc1)C(=O)CCN1C(=O)c2cccc([N+](=O)[O-])c2C1=O	1	71*	-5	1	0
COCc1[nH][nH]c(=O)c1/C=N/N1CCOCC1	0	43*	nt	-1	-1
CCCNC(=O)C[C@@H]1C[C@H]2c3cc(NC(=O)C4CCOCC4)ccc3O[C@H]2[C@H](CO)O1	nt	nt	2[16.7 µM]	nt	nt
COc1cccc(-c2ccc3n(c2=O)C[C@@H]2[C@@H](CO)[C@H](C(=O)N4CCOCC4)N[C@H]32)c1	nt	nt	-3[16.7 µM]	nt	nt
NC(=O)c1ccc(-c2nnc(Nc3ccc(S(N)(=O)=O)cc3)c3ccccc23)cc1	-5	66*	nt	nt	-1
Cc1cc(C)c(S(=O)(=O)NCc2ccc3c(c2)OCO3)c(C)c1	0	69*	51	nt	3
Cc1noc(C)c1NC(=O)N(C)C[C@@H]1Oc2ncc(C3=CCCCC3)cc2C(=O)N([C@@H](C)CO)C[C@@H]1C	nt	nt	7[16.7 µM]	nt	nt
COc1ccc(OC)c(NS(=O)(=O)c2cccc3cccnc23)c1	4	-3	80	0	0
COCCSc1nnc(NC(=O)Cc2ccc(OC)cc2)s1	-2	49*	0	0	0
CCOc1ccc(NC(=S)NC(=O)C2CCCC2)cc1	-8	32*	-3	0	-1
O=C(Oc1ccc(Cl)c2cccnc12)c1cccnc1	1	52*	-4	nt	0
COc1ccccc1NC(=O)C1CCN(C(=O)NCc2ccccc2)CC1	0	56*	-1	0	0
Cc1ccc(/C=C/C(=O)O)cc1S(=O)(=O)NCCO	-3	0	-3	1	2
COc1ccc(CCNC(=O)c2cc3c(F)cccc3s2)cc1OC	3	70*	2	-2	2
SMILES	Keap1-Nrf2 PPI	CAL PDZ FP-1	miR-122 sensor	CAL PDZ FP-2	C-LANA FP
C[C@@H]1CN([C@H](C)CO)C(=O)c2cc(NC(=O)Nc3ccccc3)ccc2O[C@@H]1CN(C)S(=O)(=O)c1ccc(Cl)cc1	nt	nt	100*[16.7 µM]	nt	nt
Nc1ccccc1-n1cccc1	-6	31*	0	0	-1
COc1cc(OC)c(S(=O)(=O)NCc2ccco2)cc1S(=O)(=O)NCc1ccco1	-1	-2	40	-1	1
O=C(c1ccc(NS(=O)(=O)c2cccc(F)c2)cc1)N1CCCCC1	4	36*	5	-2	2
C[C@H]1CN([C@@H](C)CO)C(=O)c2cc(NC(=O)CCCN(C)C)ccc2O[C@@H]1CN(C)S(C)(=O)=O	nt	nt	9[16.7 µM]	nt	nt
COc1ccc2c(c1)CCc1cc(C(=O)O)sc1-2	0	-3	-10	0	-1
O=C(C[C@H]1CC[C@H]2[C@@H](COC[C@H](O)CN2CC2CCCCC2)O1)NCc1ccc(F)cc1	nt	nt	-9[16.7 µM]	nt	nt
COc1cccc(C(=O)Nc2ccc(C(=O)O)cc2)c1	3	0	113*	-1	1
O=S(=O)(NCCc1ccccc1)c1cccc(S(=O)(=O)N2CCOCC2)c1	-4	nt	150*	1	1
COc1cc(/C=N/Nc2nc3ccccc3s2)ccc1OC(=O)c1ccccc1F	0	72*	nt	-2	1
COc1ccc(N2CCN(C(=O)c3csc4ccccc34)CC2)cc1	3	nt	162*	-1	1
COc1ccccc1NC(=O)Cc1cccs1	1	2	0	-1	0
COc1ccc(CCNC(=O)c2ccc(OC)c(OC)c2)cc1OC	-1	-6	11	-10	-1
COc1ccc(NC(=O)N(C)C[C@@H]2Oc3ccc(NC(=O)Nc4ccccc4)cc3C(=O)N([C@@H](C)CO)C[C@@H]2C)cc1	nt	nt	-12[16.7 µM]	nt	nt
CC(=O)N(/C=C1\SC(=S)N(c2ccccc2)C1=O)c1ccccc1	-5	35*	-7	-2	0
COc1ccccc1C(=O)Nc1ccc2c(c1)nc(CN1CCCCC1)n2C	-3	71*	-1	-1	0
CCCC(=O)Nc1ccc2c(c1)C(=O)N(C)C[C@H](OC)[C@H](C)CN(CC1CCOCC1)[C@H](C)CO2	nt	nt	18[16.7 µM]	nt	nt
Cc1noc(C)c1S(=O)(=O)N(C)C[C@@H]1OCCCC[C@H](C)Oc2ccc(NS(=O)(=O)c3cccs3)cc2C(=O)N([C@H](C)CO)C[C@@H]1C	nt	nt	-3[16.7 µM]	nt	nt
O=C(NCC1COc2ccccc2O1)c1ccccc1 (configuration not stated)	5	nt	-6	-1	3
O=C(Nc1ccccn1)Nc1ccccc1Cl	-1	31*	1	3	2
